Experimental data: ChEMBL document CHEMBL5705891, “Small-molecule kinase inhibitors provide insight into Mps1 cell cycle function” (Nat Chem Biol, 2010)
pKd: −log10 of the molar value. Calls of active or inactive are those of the source. No cut-off for these calls is given here.

Tests used:
[1] = biological target: ALK tyrosine kinase receptor (Homo sapiens, UniProt Q9UM73); assay: Binding affinity to ALK (unknown origin) assessed as dissociation constant by Ambit kinase binding assay
[2] = biological target: Insulin-like growth factor 1 receptor (Homo sapiens, UniProt P08069); assay: Inhibition of IGF1R (unknown origin) assessed as residual enzyme activity at 10 uM by Ambit kinase binding assay relative to control
Chain of Insulin-like growth factor 1 receptor (P08069 31-736 limits assumed): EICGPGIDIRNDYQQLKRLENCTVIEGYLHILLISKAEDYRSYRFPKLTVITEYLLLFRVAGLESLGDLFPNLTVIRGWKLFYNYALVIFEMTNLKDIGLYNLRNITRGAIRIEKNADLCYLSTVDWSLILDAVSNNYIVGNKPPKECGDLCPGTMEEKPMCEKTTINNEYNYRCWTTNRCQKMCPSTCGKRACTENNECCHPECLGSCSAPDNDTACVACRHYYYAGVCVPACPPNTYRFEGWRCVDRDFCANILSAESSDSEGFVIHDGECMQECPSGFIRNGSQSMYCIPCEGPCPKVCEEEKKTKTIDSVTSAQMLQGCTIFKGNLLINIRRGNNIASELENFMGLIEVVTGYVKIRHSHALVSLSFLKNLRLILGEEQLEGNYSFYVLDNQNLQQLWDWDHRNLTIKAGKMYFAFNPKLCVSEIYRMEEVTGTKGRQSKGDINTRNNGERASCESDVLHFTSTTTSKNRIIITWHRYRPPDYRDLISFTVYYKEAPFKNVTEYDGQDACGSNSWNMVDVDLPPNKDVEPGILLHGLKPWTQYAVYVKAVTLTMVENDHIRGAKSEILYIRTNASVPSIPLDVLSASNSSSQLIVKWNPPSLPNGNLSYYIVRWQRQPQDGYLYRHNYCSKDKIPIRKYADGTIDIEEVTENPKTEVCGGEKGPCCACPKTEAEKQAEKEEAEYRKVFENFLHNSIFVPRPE
Chain of Insulin-like growth factor 1 receptor (P08069 741-1367 limits assumed): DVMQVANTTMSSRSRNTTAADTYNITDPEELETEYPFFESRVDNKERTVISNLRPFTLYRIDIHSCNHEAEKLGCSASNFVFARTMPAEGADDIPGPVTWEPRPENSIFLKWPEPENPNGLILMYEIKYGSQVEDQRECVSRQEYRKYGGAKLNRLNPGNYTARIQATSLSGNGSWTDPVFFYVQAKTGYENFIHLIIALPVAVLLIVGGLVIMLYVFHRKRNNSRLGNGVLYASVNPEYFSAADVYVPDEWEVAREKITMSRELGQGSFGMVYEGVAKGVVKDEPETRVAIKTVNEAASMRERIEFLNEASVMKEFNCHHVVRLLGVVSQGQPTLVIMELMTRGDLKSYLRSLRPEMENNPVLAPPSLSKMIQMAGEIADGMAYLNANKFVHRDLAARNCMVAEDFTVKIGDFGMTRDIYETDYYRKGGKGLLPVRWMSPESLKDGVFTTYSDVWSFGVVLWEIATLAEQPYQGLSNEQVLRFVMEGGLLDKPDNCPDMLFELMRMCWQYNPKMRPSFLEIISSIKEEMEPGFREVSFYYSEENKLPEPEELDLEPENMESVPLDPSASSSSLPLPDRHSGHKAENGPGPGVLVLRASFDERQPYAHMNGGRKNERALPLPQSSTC

Insulin receptor = Insulin receptor (Homo sapiens, UniProt P06213); assay: Inhibition of INSR (unknown origin) assessed as residual enzyme activity at 10 uM by Ambit kinase binding assay relative to control
Chain of Insulin receptor (P06213 28-758 limits assumed): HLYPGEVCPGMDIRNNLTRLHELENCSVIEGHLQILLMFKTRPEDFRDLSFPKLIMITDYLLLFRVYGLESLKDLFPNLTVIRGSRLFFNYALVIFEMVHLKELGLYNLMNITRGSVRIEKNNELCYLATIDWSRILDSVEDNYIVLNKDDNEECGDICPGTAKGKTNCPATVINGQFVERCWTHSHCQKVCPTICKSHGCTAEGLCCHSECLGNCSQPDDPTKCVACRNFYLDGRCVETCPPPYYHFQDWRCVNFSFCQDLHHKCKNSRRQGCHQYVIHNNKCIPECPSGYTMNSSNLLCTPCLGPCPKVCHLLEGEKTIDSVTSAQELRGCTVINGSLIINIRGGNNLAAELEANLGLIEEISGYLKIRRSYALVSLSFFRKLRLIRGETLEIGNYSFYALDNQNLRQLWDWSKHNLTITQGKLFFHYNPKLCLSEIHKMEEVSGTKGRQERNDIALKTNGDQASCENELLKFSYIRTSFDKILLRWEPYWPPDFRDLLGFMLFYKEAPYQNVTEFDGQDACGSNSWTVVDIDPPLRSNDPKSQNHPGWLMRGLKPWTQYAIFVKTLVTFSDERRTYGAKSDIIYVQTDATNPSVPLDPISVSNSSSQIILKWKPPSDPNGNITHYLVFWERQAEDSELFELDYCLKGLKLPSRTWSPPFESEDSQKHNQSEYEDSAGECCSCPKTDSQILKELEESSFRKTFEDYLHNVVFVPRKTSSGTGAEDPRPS
Chain of Insulin receptor (P06213 763-1382 limits assumed): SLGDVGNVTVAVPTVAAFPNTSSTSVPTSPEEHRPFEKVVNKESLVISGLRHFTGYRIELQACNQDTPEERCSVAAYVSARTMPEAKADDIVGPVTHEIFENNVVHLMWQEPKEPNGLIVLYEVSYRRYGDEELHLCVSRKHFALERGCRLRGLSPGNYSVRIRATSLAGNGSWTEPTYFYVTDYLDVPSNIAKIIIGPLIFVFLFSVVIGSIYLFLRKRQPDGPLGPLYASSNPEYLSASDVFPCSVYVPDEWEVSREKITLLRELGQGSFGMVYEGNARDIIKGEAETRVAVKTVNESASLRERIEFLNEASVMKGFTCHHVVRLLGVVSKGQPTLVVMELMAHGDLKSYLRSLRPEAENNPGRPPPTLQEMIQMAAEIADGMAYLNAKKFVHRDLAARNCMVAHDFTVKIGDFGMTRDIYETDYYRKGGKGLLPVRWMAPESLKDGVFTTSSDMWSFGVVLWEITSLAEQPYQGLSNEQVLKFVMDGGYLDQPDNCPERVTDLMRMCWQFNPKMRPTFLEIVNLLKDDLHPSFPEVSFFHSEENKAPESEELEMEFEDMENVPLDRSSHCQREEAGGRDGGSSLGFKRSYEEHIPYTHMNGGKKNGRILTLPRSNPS

MCF-10A = assay: Antiproliferative activity against human MCF-10A cells at 10 uM incubated for 4 days by Syto60 staining based assay; type: toxicity, cell-based; conditions: 96 h, time 4 day
In short: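 Proliferation read by Syto60 nucleic acid stain fluorescence (excitation 635 nm, emission 695 nm) after treatment for up to 96 h. Each time point normalized to its DMSO control. Mean ± SD from 4 independent experiments. Cells kept at 37°C, 5% CO2 in 10% FBS-supplemented medium.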

[3] = biological target: Myosin-IIIb (Homo sapiens) (UniProt Q8WXR4); assay: Inhibition of MYO3B (unknown origin) assessed as residual enzyme activity at 10 uM by Ambit kinase binding assay relative to control
Chain of Myosin-IIIb (Homo sapiens) (Q8WXR4 whole entry): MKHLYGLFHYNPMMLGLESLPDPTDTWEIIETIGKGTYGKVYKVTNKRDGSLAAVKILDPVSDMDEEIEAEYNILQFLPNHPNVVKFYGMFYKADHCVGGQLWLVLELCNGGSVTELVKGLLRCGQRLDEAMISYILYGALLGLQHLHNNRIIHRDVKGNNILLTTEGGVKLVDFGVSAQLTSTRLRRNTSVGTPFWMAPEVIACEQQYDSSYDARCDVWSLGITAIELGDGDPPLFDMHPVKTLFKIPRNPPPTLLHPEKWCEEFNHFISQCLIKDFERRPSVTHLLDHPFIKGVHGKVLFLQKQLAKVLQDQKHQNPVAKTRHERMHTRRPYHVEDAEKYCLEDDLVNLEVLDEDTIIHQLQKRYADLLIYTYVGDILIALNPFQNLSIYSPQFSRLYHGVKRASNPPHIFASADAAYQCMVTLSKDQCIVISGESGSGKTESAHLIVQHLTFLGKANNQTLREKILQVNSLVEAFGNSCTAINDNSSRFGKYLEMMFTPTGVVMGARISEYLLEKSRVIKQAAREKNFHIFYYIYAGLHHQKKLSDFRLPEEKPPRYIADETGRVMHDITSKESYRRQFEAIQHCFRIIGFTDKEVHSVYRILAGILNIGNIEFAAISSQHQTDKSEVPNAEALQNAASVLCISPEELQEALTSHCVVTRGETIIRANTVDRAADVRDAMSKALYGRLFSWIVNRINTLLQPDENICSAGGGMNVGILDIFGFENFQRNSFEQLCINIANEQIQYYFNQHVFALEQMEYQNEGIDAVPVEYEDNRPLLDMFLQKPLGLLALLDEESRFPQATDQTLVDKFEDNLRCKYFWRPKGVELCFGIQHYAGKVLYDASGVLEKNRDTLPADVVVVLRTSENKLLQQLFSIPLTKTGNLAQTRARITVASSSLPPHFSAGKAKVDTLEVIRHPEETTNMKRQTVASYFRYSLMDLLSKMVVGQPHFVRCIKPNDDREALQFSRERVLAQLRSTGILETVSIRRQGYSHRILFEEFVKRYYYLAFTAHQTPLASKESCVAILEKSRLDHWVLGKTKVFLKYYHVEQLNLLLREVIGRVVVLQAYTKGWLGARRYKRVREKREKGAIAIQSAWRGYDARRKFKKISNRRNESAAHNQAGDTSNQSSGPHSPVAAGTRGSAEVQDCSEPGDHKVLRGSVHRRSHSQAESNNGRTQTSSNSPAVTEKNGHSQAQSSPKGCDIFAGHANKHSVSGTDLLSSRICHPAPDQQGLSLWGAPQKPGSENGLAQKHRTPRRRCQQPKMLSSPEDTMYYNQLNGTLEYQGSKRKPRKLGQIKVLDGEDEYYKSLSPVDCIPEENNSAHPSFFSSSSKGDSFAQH

HeLa S3 = assay: Effect on thymidine-treated human HeLa S3 cell populations after two cell doubling at 10 uM incubated for 4 hrs followed by thymidine release by immunofluorescence imaging analysis; type: functional, cell-based
[4] = biological target: Dual specificity protein kinase CLK4 (Homo sapiens) (UniProt Q9HAZ1); assay: Inhibition of CLK4 (unknown origin) assessed as residual enzyme activity at 10 uM by Ambit kinase binding assay relative to control
Chain of Dual specificity protein kinase CLK4 (Homo sapiens) (Q9HAZ1 whole entry, looked up): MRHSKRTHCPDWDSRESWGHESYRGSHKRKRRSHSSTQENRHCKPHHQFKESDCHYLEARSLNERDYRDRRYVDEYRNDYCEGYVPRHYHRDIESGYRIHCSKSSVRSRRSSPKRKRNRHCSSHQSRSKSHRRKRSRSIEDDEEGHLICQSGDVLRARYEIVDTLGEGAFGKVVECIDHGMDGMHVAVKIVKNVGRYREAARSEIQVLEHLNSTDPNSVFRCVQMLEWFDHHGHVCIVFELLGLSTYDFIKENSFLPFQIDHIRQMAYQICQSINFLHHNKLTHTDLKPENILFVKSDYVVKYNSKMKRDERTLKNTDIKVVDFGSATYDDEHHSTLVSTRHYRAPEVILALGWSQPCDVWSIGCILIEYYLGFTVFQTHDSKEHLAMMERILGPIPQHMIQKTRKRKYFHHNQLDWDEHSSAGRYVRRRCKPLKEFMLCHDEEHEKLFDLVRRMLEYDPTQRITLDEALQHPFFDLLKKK

UTRM10 [5] = assay: Induction of aneuploidy in UTRM10 cells (unknown origin) expressing LAP-tagged Mps1 M602Q mutant co-transfected with H2B-EYFP at 10 uM by time-lapse microscopy; type: functional, cell-based
In short: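 UTRM10 LAP-Mps1 cells transfected with H2B-EYFP were treated and imaged by time-lapse in a heated chamber (37°C, 5% CO2).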

U2OS [6] = assay: Induction of multipolar anaphases in thymidine-treated human U2OS cells expressing H2B-GFP and Plk4 overexpression measured for 30 mins by time lapse imaging analysis; type: functional, cell-based
In short: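 Doxycycline-inducible Plk4 U2OS cells expressing H2B-GFP were blocked with thymidine for 18 hrs and released into doxycycline (2 μg·ml⁻¹) for 10 hrs. A second 18-hr thymidine block followed, then release for 6 hrs before 5 μM inhibitor, with or without Plk4 induction. Cells were imaged by time-lapse at 37°C, 5% CO₂, timed from NEBD, and bipolar versus multipolar anaphases were scored. Values are mean ± SD of 3 independent experiments.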

[7] = biological target: Serine/threonine-protein kinase 33 (Homo sapiens, UniProt Q9BYT3); assay: Inhibition of STK33 (unknown origin) assessed as residual enzyme activity at 10 uM by Ambit kinase binding assay relative to control
[8] = test system: Receptor-type tyrosine-protein kinase FLT3 (Homo sapiens), P36888 [D835Y]; assay: Inhibition of FLT3 D835Y mutant (unknown origin) assessed as residual enzyme activity at 10 uM by Ambit kinase binding assay relative to control
[9] = biological target: Dual specificity protein kinase CLK1 (Homo sapiens, UniProt P49759); assay: Binding affinity to CLK1 (unknown origin) assessed as dissociation constant by Ambit kinase binding assay
Chain of Dual specificity protein kinase CLK1 (P49759 whole entry): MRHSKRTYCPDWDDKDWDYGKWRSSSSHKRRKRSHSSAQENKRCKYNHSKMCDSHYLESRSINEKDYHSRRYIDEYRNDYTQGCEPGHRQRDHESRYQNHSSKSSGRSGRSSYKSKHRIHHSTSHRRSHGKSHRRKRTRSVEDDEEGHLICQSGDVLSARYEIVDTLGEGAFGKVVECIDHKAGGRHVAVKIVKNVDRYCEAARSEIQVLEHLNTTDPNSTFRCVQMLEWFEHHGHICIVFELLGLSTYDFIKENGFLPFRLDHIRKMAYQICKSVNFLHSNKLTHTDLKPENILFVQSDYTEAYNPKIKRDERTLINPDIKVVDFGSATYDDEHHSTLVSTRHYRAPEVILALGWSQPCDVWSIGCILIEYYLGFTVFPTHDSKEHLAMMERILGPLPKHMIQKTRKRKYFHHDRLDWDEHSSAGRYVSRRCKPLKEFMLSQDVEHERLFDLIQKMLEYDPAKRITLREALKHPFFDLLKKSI

TERT-RPE1 = assay: Induction of aneuploidy in human TERT-RPE1 cells assessed as average chromosome number at 10 uM treated for 24 hrs by karyo-typing analysis (reference value: 45.9 +/- 0.3); type: functional
In short: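 Asynchronous cells were exposed to 10 μM compound for 24 h. Medium was then replaced with medium containing 100 ng/mL colcemid for 2 h to arrest cells in metaphase, after which cells were harvested and karyotyped.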

[10] = biological target: Mitogen-activated protein kinase 7 (Homo sapiens) (UniProt Q13164); assay: Inhibition of ERK5 (unknown origin) assessed as residual enzyme activity at 10 uM by Ambit kinase binding assay relative to control
[11] = biological target: Non-receptor tyrosine-protein kinase TNK1 (Homo sapiens, UniProt Q13470); assay: Binding affinity to TNK1 (unknown origin) assessed as dissociation constant by Ambit kinase binding assay
U2OS [12] = assay: Reversal of s-trityl cysteine-induced mitotic arrest in human U2OS cells assessed as accumulation of 4N phosphorylated Histone H3-negative cells incubated for 16 hrs by flow cytometry; type: functional, cell-based; conditions: dose 5-10 µM
Activated CDC42 kinase 1 = Activated CDC42 kinase 1 (Homo sapiens, UniProt Q07912); assay: Inhibition of TNK2 (unknown origin) assessed as residual enzyme activity at 10 uM by Ambit kinase binding assay relative to control
UTRM10 [13] = assay: Induction of chromosome mis-segregation in UTRM10 cells (unknown origin) expressing LAP-tagged Mps1 M602Q mutant co-transfected with H2B-EYFP at 10 uM by time-lapse microscopy; type: functional, cell-based
A549 = assay: Antiproliferative activity against human A549 cells at 10 uM incubated for 4 days by Syto60 staining based assay; type: functional, cell-based; conditions: time 4.0 day
HCT-116 = assay: Antiproliferative activity against human HCT-116 cells with p53-/- at 10 uM measured after 96 hrs in presence of Z-VAD-FMK by Syto60 staining based assay; type: functional, cell-based
[14] = biological target: Tyrosine-protein kinase Blk (Homo sapiens) (UniProt P51451); assay: Inhibition of BLK (unknown origin) assessed as residual enzyme activity at 10 uM by Ambit kinase binding assay relative to control
[15] = biological target: Ribosomal protein S6 kinase alpha-5 (Homo sapiens) (UniProt O75582); assay: Inhibition of RPS6KA5 kinase domain 2 (unknown origin) assessed as residual enzyme activity at 10 uM by Ambit kinase binding assay relative to control
[16] = biological target: Death-associated protein kinase 2 (Homo sapiens) (UniProt Q9UIK4); assay: Inhibition of DAPK2 (unknown origin) assessed as residual enzyme activity at 10 uM by Ambit kinase binding assay relative to control
[17] = biological target: Serine/threonine-protein kinase ULK3 (Homo sapiens) (UniProt Q6PHR2); assay: Inhibition of ULK3 (unknown origin) assessed as residual enzyme activity at 10 uM by Ambit kinase binding assay relative to control
[18] = biological target: Serine/threonine-protein kinase 16 (Homo sapiens) (UniProt O75716); assay: Inhibition of STK16 (unknown origin) assessed as residual enzyme activity at 10 uM by Ambit kinase binding assay relative to control

COc1cc(N2CCC(O)CC2)ccc1Nc1cc(Nc2ccccc2S(=O)(=O)C(C)C)c2cc[nH]c2n1
pKd [1]: 7.68 | Activity [2]: 0.9% | Activity (Insulin receptor): 0.15% | Activity (MCF-10A): Toxic | Activity [3]: 28% | Activity (HeLa S3): inactive | Activity [4]: 18% | Activity (UTRM10 [5]): inactive | Activity (U2OS [6]): Active | Activity [7]: 12% | Activity [8]: 24% | pKd [9]: 5.72 | Activity (TERT-RPE1): 46.5 | Activity [10]: 11% | pKd [11]: 5.59 | Activity (U2OS [12]): Dose-Dependent Effect | Activity (Activated CDC42 kinase 1): 14% | Activity (UTRM10 [13]): inactive | Activity (A549): Active | Activity (HCT-116): Active

O=C1c2ccccc2-c2n[nH]c3cccc1c23
Activity [14]: 12% | Activity [15]: 12% | Activity [16]: 4.1% | Activity [17]: 11% | Activity [18]: 1.4%
